Reference: ChEMBL document CHEMBL4145477, “Inhibitor of the human telomerase reverse trancriptase (hTERT) gene promoter induces cell apoptosis via a mitochondrial-dependent pathway” (Eur J Med Chem, 2018)
pEC50: −log10 of the molar value. Each block holds one compound with its values, some of them ahead of it. Calls of active or inactive are those of the source.

Legend:
[1] = (§1) Inhibition of human TERT promoter activity expressed in human HeLa cells after 24 hrs by luciferase reporter gene assay; type: cell-based
Method in brief: (§2)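 HeLa cells co-transfected with hTERT promoter–luciferase (P-3996) or pGL2 vector plus pCMV-β-gal. Replated at 5×10^3/well, then treated 24 h in DMEM with 3% FBS at 1–16 µM. Luciferase normalized to β-galactosidase and expressed as fold of 0.1% DMSO control. Three repeats.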

HeLa [2] = assay: Induction of apoptosis in human HeLa cells assessed as late apoptotic cells at 5 uM after 48 hrs by Annexin V-FITC/propidium iodide staining-based flow cytometric analysis (reference value: 15%); type: functional
HeLa [3] = assay: Antiproliferative activity against human HeLa cells at 5 uM by MTT assay; type: functional, cell-based; details: TDE = time-dependent effect
Method in brief: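 HeLa cells seeded 5,000/well in triplicate, exposed to 5 µM for 24 or 48 h. MTT added at 0.5 mg/ml final for 4 h at 37 °C in the dark. Formazan dissolved in DMSO and read at 570 nm. Three independent experiments.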

L02 = assay: Antiproliferative activity against human LO2 cells at 1 to 16 uM after 48 hrs by MTT assay; type: cell-based; details: l02, 48 h
Method in brief: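 L02 cells given 1, 2, 4, 8 and 16 µM for 48 h. Seeded 5,000/well in triplicate. MTT 0.5 mg/ml final, 4 h at 37 °C in the dark, DMSO solubilization, absorbance at 570 nm. Three independent experiments. IC50 from probit regression of relative absorbance.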

HeLa [4] = assay: Induction of apoptosis in human HeLa cells assessed as increase in cleaved caspase-9 levels at 5 uM after 24 hrs by Western blot analysis; type: functional, cell-based
Method in brief: (§3)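 Treated cells lysed in ice-cold Tris-HCl pH 7.5/NaCl/NP-40 buffer with protease inhibitors. Equal protein separated by SDS-PAGE and transferred to nitrocellulose. Blocked in 5% milk in PBST, primary antibodies overnight at 4 °C, secondary 1 h at room temperature, infrared imaging. β-actin probed alongside.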

HeLa [5] = assay: Induction of apoptosis in human HeLa cells assessed as decrease in Bcl-2 levels at 5 uM after 24 hrs by Western blot analysis; type: functional, cell-based; method in brief: as §3
HeLa [6] = assay: Induction of apoptosis in human HeLa cells assessed as increase in cleaved caspase-3 levels at 5 uM after 24 hrs by Western blot analysis; type: functional, cell-based; method in brief: as §3
HeLa [7] = assay: Induction of apoptosis in human HeLa cells assessed as early apoptotic cells at 5 uM after 48 hrs by Annexin V-FITC/propidium iodide staining-based flow cytometric analysis (reference value: 9.5%); type: functional
HeLa [8] = assay: Inhibition of colony formation in human HeLa cells at 5 uM after 3 weeks; type: functional, cell-based
Method in brief: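 HeLa cells treated with 5 µM and grown 3 weeks. Colonies photographed and colony-formation efficiency quantified.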

HeLa [9] = assay: Induction of apoptosis in human HeLa cells assessed as necrotic cells at 5 uM after 48 hrs by Annexin V-FITC/propidium iodide staining-based flow cytometric analysis (reference value: 1.5%); type: functional
HeLa [10] = assay: Induction of apoptosis in human HeLa cells assessed as chromatin condensation at 5 uM after 48 hrs by DAPI staining-based fluorescence microscopic analysis; type: functional, cell-based
Method in brief: (§4)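 Cells fixed in 5% paraformaldehyde and permeabilized with 0.1% Triton X-100 in PBS. Stained 10 min with DAPI (1 µg/mL) and examined by fluorescence microscopy. Nuclei with chromatin condensation and fragmentation scored apoptotic.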

HeLa [11] = assay: Inhibition of TERT promoter activity in human HeLa cells assessed as decrease in relative length of telomeres treated up to 22 generations by Q-PCR analysis; type: cell-based
Method in brief: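 HeLa cells cultured with compound or DMSO for 22 generations. Telomere length measured by qPCR as telomere/36B4 single-copy gene (T/S) ratio relative to a reference DNA. Samples run in duplicate, threshold 0.5.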

HeLa [12] = assay: Induction of apoptosis in human HeLa cells assessed as cell shrinkage at 5 uM after 48 hrs by DAPI staining-based fluorescence microscopic analysis; type: functional; method in brief: as §4
HeLa [13] = assay: Induction of apoptosis in human HeLa cells assessed as viable cells at 5 uM after 48 hrs by Annexin V-FITC/propidium iodide staining-based flow cytometric analysis (reference value: 74%); type: functional; details: read-out: Activity
HeLa [14] = assay: Induction of apoptosis in human HeLa cells assessed as increase in Bax levels at 5 uM after 24 hrs by Western blot analysis; type: functional, cell-based; method in brief: as §3
HeLa [15] = assay: as §1; type: cell-based; method in brief: as §2

Structure (SMILES): O=C1/C(=N\O)c2c(Br)cccc2N1Cc1ccc(Cl)cc1
pEC50 [1]: 5.22

Structure (SMILES): COc1ccc(-c2cccc3c2/C(=N/O)C(=O)N3Cc2ccc(Cl)cc2)cc1
pEC50 [1]: 4.92

Structure (SMILES): O=C1/C(=N\O)c2c(I)cccc2N1Cc1ccc(Cl)cc1
inhibition (HeLa [15]): Dose-dependent effect
pEC50 [1]: 4.85

Further compounds by rising pEC50 [1], results first:

pEC50 [1]: 4.89
Structure (SMILES): O=C1/C(=N\O)c2c(Cl)cccc2N1Cc1ccc(Cl)cc1

pEC50 [1]: 5.30
Structure (SMILES): O=C1/C(=N\O)c2c(-c3ccc(C(F)(F)F)cc3)cccc2N1Cc1ccc(Cl)cc1
Activity (HeLa [2]): 29.1%
Activity (HeLa [3]): Tde
Activity (L02): Non-Toxic
Activity (HeLa [4]): Active
Activity (HeLa [5]): Active
Activity (HeLa [6]): Active
Activity (HeLa [7]): 30.6%
inhibition (HeLa [8]): Active
Activity (HeLa [9]): 2.2%
Activity (HeLa [10]): Active
inhibition (HeLa [11]): Active
Activity (HeLa [12]): Active
viability at 5 µM (HeLa [13]): 38%
Activity (HeLa [14]): Active
